One series deals with RmuAP1CD. The experiment in a line: Effects of chemicals. Type of series: biochemical, Rhodotorula mucilaginosa. The conditions noted are these: same test as Table 1; preincubation 37 °C, 3 h; BSA, pH 2.5. The method, boiled down:
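Residual activity was then measured with 10 μg enzyme and 5 mg BSA per 1 mL at pH 2.5 for 1–1.5 h. The reaction was stopped with cold TCA (10% w/v final), centrifuged, and supernatant A280 read. Triplicate.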

The next series concerns the target pepsin (Sus scrofa, UniProt P00791). Description: biochemical. Details: species or system porcine. Particulars: for Proteolytic activity of pepsin (residual activity): pH 2.5.
A further series relates to BSA. Particulars: cited from earlier work.
Setting [1] is: BSA denatured by 10 min preincubation at pH 0.8.

Chain of pepsin (P00791 60-385): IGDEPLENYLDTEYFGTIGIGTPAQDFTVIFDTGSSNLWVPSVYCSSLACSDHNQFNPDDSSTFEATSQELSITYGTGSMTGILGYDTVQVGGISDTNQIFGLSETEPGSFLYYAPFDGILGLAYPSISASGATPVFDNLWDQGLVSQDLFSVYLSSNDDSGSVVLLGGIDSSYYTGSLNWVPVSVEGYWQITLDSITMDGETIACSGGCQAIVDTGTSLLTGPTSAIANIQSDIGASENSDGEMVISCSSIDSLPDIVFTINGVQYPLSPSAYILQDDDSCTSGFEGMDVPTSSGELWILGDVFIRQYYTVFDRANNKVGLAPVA

On to Triton X-100, for which, in the series with RmuAP1CD, the “Effect on the proteolytic activity of RmuAP1CD (in words)” value (from here on “Effect on the proteolytic activity”) is given as “moderately inhibited”.

Turning to pepstatin A, the “Effect on the proteolytic activity” value with RmuAP1CD is “drastically inhibited”.

With `O=C(O)CN(CCN(CC(=O)O)CC(=O)O)CC(=O)O` [EDTA, ethylenediaminetetraacetic acid], in the series with RmuAP1CD, the “Effect on the proteolytic activity” value is recorded as “unaffected”. For the same molecule, on pepsin (pH 2.5, read-out: Proteolytic activity of pepsin (residual activity)), the remaining activity at 5000 µM is 95 ± 2.5%.

For the molecule pepsin, in the series with BSA (setting [1]), the “Activity of pepsin on HCl-denatured BSA at pH 4.5” value is on record as 65% and the “pH of peak activity of pepsin on HCl-denatured BSA” value was 3.0. Also, the “Optimum pH of pepsin for BSA” value with BSA (native BSA, pH 1.0 to 5.5) is given as “about 1.7”. For the same molecule, the “Activity of pepsin on BSA at pH 4.0, of its peak value” in the series with BSA (native BSA) is listed as 10%.

Consider `O=S(=O)(F)Cc1ccccc1` [PMSF, phenylmethylsulfonyl fluoride], for which the “Effect on the proteolytic activity” value in the series with RmuAP1CD is on record as “unaffected”.

With `OCCS` [β-ME, β-mercaptoethanol], the “Effect on the proteolytic activity” value with RmuAP1CD was “did not influence the peptidase activity”. Further, the “Proteolytic activity of pepsin (residual activity)” value at pepsin is on record as 90 ± 1.0%.

Turning to `CCCCCCCCCCCCOS(=O)(=O)[O-].[Na+]` [SDS, sodium dodecyl sulfate], in the series with RmuAP1CD, the “Effect on the proteolytic activity” value is “moderately inhibited”. Also, the “Proteolytic activity of pepsin (residual activity)” value on pepsin is given as 30 ± 4.0%.

The values above are taken from PMC10655810 (Journal of Agricultural and Food Chemistry, 2023).
